Columns and labels:
Mus musculus [1] = test: Effect on RNA synthesis in tumor of CD-1 mouse allografted with mouse S180A cells assessed as [3H]-uridine incorporation at 20 mg/kg, ip pretreated for 1 hr followed by radiotracer-addition measured after 1 hr relative to control; format: functional; conditions: route intraperitoneal
Outline: (§1)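 Sarcoma 180 ascites cells implanted 6 days earlier. Mice received a single ip dose of 10–80 mg/kg, then 1 h later an ip tracer: 200 μg thymidine-3H, 200 μg uridine-3H or 125 μg DL-leucine-14C. Tracer was incorporated for 1 h. Specific activity of tumor-cell DNA, RNA or protein is expressed as % of untreated controls. Values are means of 4-16 mice, each analyzed separately.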

Mus musculus [2] = test: Effect on RNA synthesis in tumor of CD-1 mouse allografted with mouse S180A cells assessed as [3H]-uridine incorporation at 40 mg/kg, ip pretreated for 1 hr followed by radiotracer-addition measured after 1 hr relative to control; format: functional; conditions: route intraperitoneal; outline: as §1
Mus musculus [3] = test: Effect on protein synthesis in tumor of CD-1 mouse allografted with mouse S180A cells assessed as [14C]-leucine incorporation at 20 mg/kg, ip pretreated for 1 hr followed by radiotracer-addition measured after 1 hr relative to control; format: functional; conditions: route intraperitoneal; outline: as §1
Mus musculus [4] = test: Effect on DNA synthesis in tumor of CD-1 mouse allografted with mouse S180A cells assessed as [3H]-thymidine incorporation at 80 mg/kg, ip pretreated for 3 hrs followed by radiotracer-addition measured after 1 hr relative to control; format: functional; conditions: route intraperitoneal
Outline: (§2)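 Mice bearing 6-day Sarcoma 180 ascites implants received a single ip dose of 80 mg/kg. At the stated pretreatment time they were given ip tracer: 200 μg thymidine-3H, 200 μg uridine-3H or 125 μg DL-leucine-14C. After 1 h of incorporation, specific radioactivity of DNA, RNA or protein was read as % of control incorporation.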

Mus musculus [5] = test: Effect on DNA synthesis in tumor of CD-1 mouse allografted with mouse S180A cells assessed as [3H]-thymidine incorporation at 80 mg/kg, ip pretreated for 6 hrs followed by radiotracer-addition measured after 1 hr relative to control; format: functional; conditions: route intraperitoneal; outline: as §2
Mus musculus [6] = test: Effect on DNA synthesis in tumor of CD-1 mouse allografted with mouse S180A cells assessed as [3H]-thymidine incorporation at 80 mg/kg, ip pretreated for 12 hrs followed by radiotracer-addition measured after 1 hr relative to control; format: functional; conditions: route intraperitoneal; outline: as §2
Mus musculus [7] = test: Effect on RNA synthesis in tumor of CD-1 mouse allografted with mouse S180A cells assessed as [3H]-uridine incorporation at 80 mg/kg, ip pretreated for 3 hrs followed by radiotracer-addition measured after 1 hr relative to control; format: functional; conditions: route intraperitoneal; outline: as §2
Mus musculus [8] = test: Effect on RNA synthesis in tumor of CD-1 mouse allografted with mouse S180A cells assessed as [3H]-uridine incorporation at 80 mg/kg, ip pretreated for 6 hrs followed by radiotracer-addition measured after 1 hr relative to control; format: functional; conditions: route intraperitoneal; outline: as §2
Mus musculus [9] = test: Effect on protein synthesis in tumor of CD-1 mouse allografted with mouse S180A cells assessed as [14C]-leucine incorporation at 80 mg/kg, ip pretreated for 3 hrs followed by radiotracer-addition measured after 1 hr relative to control; format: functional; conditions: route intraperitoneal; outline: as §2
Mus musculus [10] = test: Effect on protein synthesis in tumor of CD-1 mouse allografted with mouse S180A cells assessed as [14C]-leucine incorporation at 80 mg/kg, ip pretreated for 6 hrs followed by radiotracer-addition measured after 1 hr relative to control; format: functional; conditions: route intraperitoneal; outline: as §2
[11] = Antineoplastic activity against mouse S180A cells allografted in CD-1 mouse assessed as average survival at maximum effective dose administered qd for 6 days (reference value: 12.5 +/- 0.3 days); format: functional
Outline: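 Sarcoma 180 ascites cells were transplanted from a donor mouse bearing a 7-day tumour. Each agent was tested at 10–60 mg/kg/day, once daily for six consecutive days, starting 24 h after transplantation, in groups of 5–10 mice. Pooled untreated controls totalled 40 mice. Mice surviving beyond 50 days were counted as 50-day survivors, and body-weight change over therapy served as the toxicity index.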

[12] = Antineoplastic activity against mouse S180A cells allografted in CD-1 mouse assessed as average survival at 60 mg/kg administered qd for 6 days (reference value: 12.9 +/- 1.2 days); format: functional
Outline: (§3)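 Ascitic tumours were transplanted from an appropriate donor mouse carrying a 7-day tumour growth. Drug was given at 10–60 mg/kg/day for six consecutive days. Sensitivity was judged by prolongation of survival time relative to untreated tumour-bearing controls. Mice were weighed throughout, and percentage weight change from onset to end of therapy indicated toxicity.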

[13] = Antineoplastic activity against mouse S180A cells allografted in CD-1 mouse assessed as mouse survival at 20 mg/kg administered qd for 6 days measured for 50 days relative to control; format: functional; outline: as §3
[14] = Antineoplastic activity against mouse S180A cells allografted in CD-1 mouse assessed as mouse survival at 40 mg/kg administered qd for 6 days measured for 50 days relative to control; format: functional; outline: as §3
Mus musculus [15] = test: Toxicity in CD-1 mouse allografted with 1-formylisoquinoline thiosemicarbazone-resistant mouse S180A cells assessed as change in body weight at 40 mg/kg administered qd for 6 days (reference value: 29.6%); format: organism-based; parameters: dose 40 mg/kg; conditions: in vivo, 144 h
Outline: (§4)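 Ascitic tumors were transplanted from a donor mouse bearing a 7-day tumor. Daily doses were given for six consecutive days. Percentage body-weight change from onset to termination of therapy served as the index of drug toxicity.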

[16] = Antineoplastic activity against 1-formylisoquinoline thiosemicarbazone-resistant mouse S180A cells allografted in CD-1 mouse assessed as average survival at 60 mg/kg administered qd for 6 days (reference value: 14.4 +/- 0.9 days); format: functional; outline: as §3
Mus musculus [17] = test: Toxicity in BDF1 mouse allografted with mouse L1210 cells assessed as change in body weight at 60 mg/kg administered qd for 6 days (reference value: 13.6%); format: organism-based; parameters: dose 60 mg/kg; conditions: in vivo, 144 h; outline: as §4
L1210 = test: Antineoplastic activity against mouse L1210 cells allografted in BDF1 mouse assessed as average survival at 60 mg/kg administered qd for 6 days (reference value: 8.2 +/- 0.4 days); format: functional; outline: as §3
Mus musculus [18] = test: Toxicity in CD-1 mouse allografted with mouse EAC cells assessed as change in body weight at 20 mg/kg administered qd for 6 days (reference value: 26.8%); format: organism-based, Ehrlich; parameters: dose 20 mg/kg; conditions: in vivo, 144 h; outline: as §4
Mus musculus [19] = test: Toxicity in CD-1 mouse allografted with mouse EAC cells assessed as change in body weight at 40 mg/kg administered qd for 6 days (reference value: 26.8%); format: organism-based, Ehrlich; parameters: dose 40 mg/kg; conditions: in vivo, 144 h; outline: as §4
Ehrlich = test: Antineoplastic activity against mouse EAC cells allografted in CD-1 mouse assessed as average survival at 20 mg/kg administered qd for 6 days (reference value: 14.4 +/- 1.2 days); format: functional; outline: as §3
Mus musculus [20] = test: Toxicity in C3H mouse allografted with mouse Hepa129 cells assessed as change in body weight at 20 mg/kg administered qd for 6 days (reference value: 13.5%); format: organism-based; parameters: dose 20 mg/kg; conditions: in vivo, 144 h; outline: as §4
Mus musculus [21] = test: Toxicity in C3H mouse allografted with mouse Hepa129 cells assessed as change in body weight at 40 mg/kg administered qd for 6 days (reference value: 13.5%); format: organism-based; parameters: dose 40 mg/kg; conditions: in vivo, 144 h; outline: as §4
[22] = Antineoplastic activity against mouse Hepa129 cells allografted in C3H mouse assessed as average survival at 20 mg/kg administered qd for 6 days (reference value: 18 +/- 0.6 days); format: functional; outline: as §3
[23] = Antineoplastic activity against mouse Hepa129 cells allografted in C3H mouse assessed as average survival at 40 mg/kg administered qd for 6 days (reference value: 18 +/- 0.6 days); format: functional; outline: as §3

For `Cc1ccc(S(=O)(=O)N/N=C/c2cccc[n+]2[O-])cc1`, the Activity (Mus musculus [1]) was 71%, the Activity (Mus musculus [2]) was 65% and the Activity (Mus musculus [3]) was 95%. For the same compound, the Activity (Mus musculus [4]) was 53%, the Activity (Mus musculus [5]) was 63% and the Activity (Mus musculus [6]) was 57%. It also gave an Activity (Mus musculus [7]) of 62%, an Activity (Mus musculus [8]) of 50% and an Activity (Mus musculus [9]) of 70%. The Activity (Mus musculus [10]) was 89%, the Survival [11] was 38.4 days and the Survival [12] was 38.4 days. The survival at 20 mg/kg [13] was 10%, the survival at 40 mg/kg [14] was 20% and the Activity (Mus musculus [15]) was 3.4%. For the same compound, the Survival [16] was 24.4 days, the Activity (Mus musculus [17]) was -5.8% and the Survival (L1210) was 11.8 days. It also gave an Activity (Mus musculus [18]) of 2.4%, an Activity (Mus musculus [19]) of -3.3% and a Survival (Ehrlich) of 34.6 days. The Activity (Mus musculus [20]) was 11%, the Activity (Mus musculus [21]) was 2.3% and the Survival [22] was 22.2 days. The Survival [23] was 24.8 days.

Source: ChEMBL document CHEMBL3271971, “Antineoplastic and biochemical properties of arylsulfonylhydrazones of 2-formylpyridine N-oxide” (J Med Chem, 1976)
